Diaphorase act: compounds boosting diaphorase resazurin reduction – biochemical, uHTS, resorufin fluorescence, counter-screen for diaphorase-coupled primary assays, primary screen; Diaphorase/resazurin coupled assay, 16 min; active compounds read high; 1 = vehicle wells, 0 = NADH-free wells; hit rate 0.005% among 190,000; activation factor at 20 µM;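 active = diaphorase activity raised at least twofold by the compound at 20 µM; inactive = activation factor below 2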
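Test system: Clostridium kluyveri diaphorase, purified enzyme. Buffer or medium: 50 mM HEPES pH 7.4 buffer plus MgCl2 and Tween 20. Also added: 0.114 mM NADH and 0.1 mM resazurin, final amounts. Dosing: compound 20 µM once, DMSO 1%. Schedule: 16 min enzyme reaction, ambient temperature. Detection: fluorescence of resorufin, 544 nm excitation, 590 nm emission.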
L major viab: Leishmania major promastigote growth inhibition, primary screen; hit rate 9% among 200,000; Leishmania major promastigotes, resazurin fluorescence viability; inhibition, % at 10 µM; AID 1063, 2008; in the data active = inhibition above about 50%;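 also: promastigotes grown with compound for 44 hours at 28 °C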
PMI act satM6P: human PMI activators, high substrate, primary screen, biochemical, fluorescence intensity, near-saturating mannose 6-phosphate; Mannose-6-phosphate isomerase (Homo sapiens), P34949; coupled PMI enzyme assay, resazurin fluorescence, 20 min; active compounds read high; 1 = untreated enzyme, 0 = substrate-free blank; activation factor at 20 µM; hit rate 0.34% among 190,000;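 active = activation factor of 2 or more at 20 µM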
Target sequence (P34949 whole entry, looked up): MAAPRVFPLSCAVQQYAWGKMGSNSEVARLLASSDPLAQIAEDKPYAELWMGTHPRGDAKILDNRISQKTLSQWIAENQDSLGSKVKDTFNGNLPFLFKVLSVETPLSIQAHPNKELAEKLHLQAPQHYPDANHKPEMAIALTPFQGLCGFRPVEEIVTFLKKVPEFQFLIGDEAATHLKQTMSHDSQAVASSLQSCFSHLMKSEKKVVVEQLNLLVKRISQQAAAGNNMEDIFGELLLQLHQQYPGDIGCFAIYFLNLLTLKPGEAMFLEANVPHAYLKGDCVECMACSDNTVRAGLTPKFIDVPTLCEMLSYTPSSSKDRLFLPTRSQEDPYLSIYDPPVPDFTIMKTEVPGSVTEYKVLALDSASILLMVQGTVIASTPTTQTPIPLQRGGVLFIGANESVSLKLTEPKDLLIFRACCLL
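Test system: human PMI in coupled enzyme assay; Input: PMI at 15 ng/mL final; Medium: HEPES buffer, pH 7.4; Schedule: 20 min incubation at room temperature; Technique: resorufin fluorescence at Ex 544/Em 590 nm; Compound: 20 µM single dose; Probe or stimulus: Near-saturating mannose-6-phosphate, 1.0 mM.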
PMI act: activators of human PMI, primary screen, biochemical, fluorescence intensity, near-Km mannose 6-phosphate. Mannose-6-phosphate isomerase (Homo sapiens), P34949. purified human PMI, coupled resazurin fluorescence, 20 min; active compounds read high; 1 = vehicle control, 0 substrate-free wells. activation factor at 20 µM. hit rate 0.005% among 190,000. AID 1214, 2008;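 active = activation factor of 2 or more at 20 µM, relative to plate controls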
WT yeast gro inh: growth inhibition of WT strain, primary screen, mitochondrial fusion inhibitor project, WT and mutant strains, chemical genetic | AID 1362, 2008 | hit rate 2.1% among 190,000 | mitochondrial fusion phenotypic screen | inhibition, % at 10 µM; in the data active = inhibition above about 58%; tested in S. cerevisiae
Numbers stand for hits; . = inactive; / = no result given. Most compounds without a hit are left out; they make up all but 10% or so of the library.

SMILES	Diaphorase act	L major viab	PMI act satM6P	PMI act	WT yeast gro inh
Cc1ccc(C(=O)NC2CC3CCC(C2)N3Cc2ccco2)cc1 (stereo not drawn)	.	56.8	.	.	.
Cc1nn(-c2ccccc2)c(C)c1/C=C1\C(=O)N(C)C(=S)N1C	.	.	.	.	.
COc1ccc(C(=O)/C=C/C(=O)N(CC(=O)NC2CCCCC2)Cc2cccs2)c(O)c1	.	.	.	.	65
Cn1c(=O)c2c(nc(SCCN3CCCCC3)n2Cc2ccccc2)n(C)c1=O	.	90	.	.	.
CCOc1ccc(/C(CCC(=O)O)=N/NC(=S)NC(C)C)cc1	.	.	.	.	.
Cc1cc(-c2ccccc2)c(C#N)c(=S)[nH]1	.	.	.	.	.
CCOC(=S)SCC(=O)Nc1nc(-c2ccc(Br)cc2)cs1	.	.	.	.	74
CO/N=C/C1CCN(c2ncc(C(F)(F)F)cc2Cl)C1=O (stereo not drawn)	.	.	.	.	.
Cc1cc(=O)oc2cc(Oc3ccc([N+](=O)[O-])cc3[N+](=O)[O-])ccc12	.	86.3	.	.	.
Cc1cc(=O)oc2cc(OCC(=O)Nc3cccc(S(=O)(=O)N(C)C)c3)ccc12	.	60	.	.	.
Cc1nnsc1NC(=O)OCc1ccc(C(C)(C)C)cc1	.	.	.	.	.
Cc1ccc(C)c(N(CC(=O)NN=C2CCN(C)CC2)S(=O)(=O)c2ccccc2)c1	.	68	.	.	.
Cc1ncc(CN2CCCC(CCC(=O)NCc3ccc(F)c(F)c3)C2)s1 (stereo not drawn)	.	88.3	.	.	.
S=C(NCCc1ccccc1)NC1CCC(NC(=S)NCCc2ccccc2)CC1 (stereo not drawn)	.	.	.	.	.
Clc1ccc(Sc2cc(Cl)c(-c3ccccc3)nn2)cc1	.	.	.	.	.
COc1cccc(OCc2nnc(SCC(=O)NCc3ccco3)n2C)c1	.	.	.	.	.
CCCCC(=O)NC1(C(F)(F)F)NC(=O)N(Cc2ccccc2)C1=O (stereo not drawn)	.	.	.	.	.
Cc1cccc(N2CCN(C(=O)c3c(C)nn(Cc4ccccc4Cl)c3C)CC2)c1C	.	.	.	.	59.7
CCOc1ccc(C(=O)Nc2sc3c(c2C(=O)OC)CC(C)(C)NC3(C)C)cc1	.	94	.	.	.
N#Cc1c(N2CCCCC2)nc(N2CCCCC2)c2c1CCN(Cc1ccccc1)C2	.	100	.	.	.
C=CCc1ccc(OCCN2CCc3ccccc3C2)c(OC)c1	.	83	.	.	.
COc1ccc(C(=O)NCc2cccnc2)cc1OC	.	.	.	.	.
CC(C)CC(=O)NC(=S)Nc1cccc(NC(=O)c2ccccc2Cl)c1	.	.	.	.	.
CC(=O)c1c(NC(=O)c2ccccc2)[nH]c(-c2ccccc2)nc1=S	.	.	.	.	.
O=C(C1CCCO1)N1CCN(c2ccccn2)CC1 (stereo not drawn)	.	.	.	.	.
SMILES	Diaphorase act	L major viab	PMI act satM6P	PMI act	WT yeast gro inh
CCCCc1ccc(NC(=S)NCc2cccs2)cc1	.	.	.	.	.
O=S(=O)(NCC(c1cccnc1)N1CCOCC1)c1cccs1 (stereo not drawn)	.	.	.	.	.
CN(C)N1C(N)=C(C#N)C(c2ccsc2)C2=C1CCCC2=O (stereo not drawn)	.	.	.	.	.
O=C(CCSCc1ccccc1Cl)NC1CCCCC1	.	.	.	.	.
CC1CCN(C(=O)COc2cccc3c2CCN(Cc2ccccc2)C3=O)CC1	.	.	.	.	.
O=C(/C=C/c1cccs1)NC(=S)NNC(=O)c1ccccc1O	.	98.6	.	.	.
Cc1ccc2c(Cn3cc(C(F)(F)F)cc(Cl)c3=O)cc(=O)oc2c1	.	52	.	.	.
CCCCC(=O)NS(=O)(=O)c1ccc(N=NN2CCOCC2)cc1	.	.	.	.	.
COc1ccc(/C=C/c2c([N+](=O)[O-])c(=O)n(C)c(=O)n2C)cc1O	.	90.3	.	.	.
O=c1c([N+](=O)[O-])cc(C(F)(F)F)cn1Cc1c(Cl)cccc1Cl	.	.	.	.	.
CC1CCCCC1n1c(-c2cccnc2)n[nH]c1=S (stereo not drawn)	.	.	.	.	.
COc1nc(NCc2ccco2)nc(NC2CCCCC2)n1	.	.	.	.	.
O=C(NCc1ccc2c(c1)OCO2)C1CCCN1C(=O)Nc1ccc(F)cc1 (stereo not drawn)	.	91.7	.	.	.
O=C(c1cccc(C(F)(F)F)c1)N(c1ccccn1)C1CCCCC1	.	.	.	.	.
Cn1cc(CN2CCc3ccccc3C2)c2ccccc21	.	.	.	.	.
Cc1cccc(N2CCN(C(=O)N3CCCCC3)CC2)c1C	.	.	.	.	.
COc1ccccc1NC(=O)Nc1nnc(CC(=O)Nc2ccccc2C)s1	.	.	.	.	.
O=Nc1c(O)[nH]c2ccc(F)cc12	.	.	.	.	.
CC(C)C1OC(c2cccc(NC(=O)c3cccs3)c2)OCC1(C)C (stereo not drawn)	.	.	.	.	69
Cc1ccccc1N1C(=O)C(Oc2ccc(Cl)cc2)C1CNCCCOC(C)C (stereo not drawn)	.	93	.	.	.
COc1ccc(Nc2nc3c([nH]2)c(=O)[nH]c(=O)n3C)cc1	.	.	.	.	.
OCc1ccc(O)c2ncccc12	.	100	.	.	.
NS(=O)(=O)c1ccc(CCn2c(=S)[nH]c3ccc(F)cc3c2=O)cc1	.	76	.	.	.
Cc1cc(C)n(-c2nc(Nc3ccccc3)nc(-n3nc(C)cc3C)n2)n1	.	.	.	.	.
CN1CCN(NC(=O)c2cc(-c3ccccn3)nc3ccccc23)CC1	.	.	.	.	.
SMILES	Diaphorase act	L major viab	PMI act satM6P	PMI act	WT yeast gro inh
COC(CNC(=O)c1cc(C)nn1-c1ccccc1)OC	.	.	.	.	.
O=C(c1ccc(Cl)cc1)c1ccc(OCC(O)CN2CCOCC2)cc1 (stereo not drawn)	.	63.0	.	.	.
Cc1ccc(-c2nc3ncccc3o2)cc1NC(=O)c1cccnc1	/	.	/	/	.
Cc1ccccc1NC(=S)N(Cc1ccccn1)Cc1ccccc1Cl	.	.	.	.	69
CC(=O)N=c1sc2c3ccccc3ccc2n1C	.	63	.	.	.
CC(C)(C)n1nnnc1C(c1cccs1)N1CCCC2(CCCCC2)C1 (stereo not drawn)	.	.	.	.	78

High-throughput results as filed in PubChem BioAssay.
